Results taken from ChEMBL document CHEMBL4393713, “Synthesis and biological evaluation of novel xanthine derivatives as potential apoptotic antitumor agents” (Eur J Med Chem, 2019).
pIC50: −log10 of the molar value.

How the values were obtained:
PANC-1 [1] = experiment: Antiproliferative activity against human PANC1 cells assessed as inhibition of cell proliferation measured after 48 hrs by MTT assay; format: functional, cell-based; conditions: PANC-1, 48 h
Procedure, shortened: (§1)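 Cells tested by MTT: pancreatic Panc-1, breast MCF-7, colon HT-29 and A-549. Doxorubicin run alongside as the reference compound.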

HT-29 = experiment: Antiproliferative activity against human HT-29 cells assessed as inhibition of cell proliferation measured after 48 hrs by MTT assay; format: functional, cell-based; conditions: HT-29, 48 h; procedure, shortened: as §1
A549 = experiment: Antiproliferative activity against human A549 cells assessed as inhibition of cell proliferation measured after 48 hrs by MTT assay; format: functional, cell-based; conditions: A549, 48 h; procedure, shortened: as §1
PANC-1 [2] = experiment: Cell cycle arrest in human PANC1 cells assessed as accumulation at pre G1 phase measured after 24 hrs by annexin v propidium iodide staining based flow cytometric analysis (reference value: 1.79%); format: functional
[3] = Cytotoxicity against human MCF10A cells assessed as cell viability at 50 uM measured after 4 days by MTT assay relative to control; format: cell-based, MCF-10A; conditions: read-out: Activity
MCF7 = experiment: Antiproliferative activity against human MCF7 cells assessed as inhibition of cell proliferation measured after 48 hrs by MTT assay; format: functional, cell-based; conditions: MCF7, 48 h; procedure, shortened: as §1
[4] = target: Epidermal growth factor receptor (Homo sapiens, UniProt P00533); experiment: Inhibition of human EGFR measured after 3 hrs by ELISA
Sequence of Epidermal growth factor receptor (P00533 whole entry): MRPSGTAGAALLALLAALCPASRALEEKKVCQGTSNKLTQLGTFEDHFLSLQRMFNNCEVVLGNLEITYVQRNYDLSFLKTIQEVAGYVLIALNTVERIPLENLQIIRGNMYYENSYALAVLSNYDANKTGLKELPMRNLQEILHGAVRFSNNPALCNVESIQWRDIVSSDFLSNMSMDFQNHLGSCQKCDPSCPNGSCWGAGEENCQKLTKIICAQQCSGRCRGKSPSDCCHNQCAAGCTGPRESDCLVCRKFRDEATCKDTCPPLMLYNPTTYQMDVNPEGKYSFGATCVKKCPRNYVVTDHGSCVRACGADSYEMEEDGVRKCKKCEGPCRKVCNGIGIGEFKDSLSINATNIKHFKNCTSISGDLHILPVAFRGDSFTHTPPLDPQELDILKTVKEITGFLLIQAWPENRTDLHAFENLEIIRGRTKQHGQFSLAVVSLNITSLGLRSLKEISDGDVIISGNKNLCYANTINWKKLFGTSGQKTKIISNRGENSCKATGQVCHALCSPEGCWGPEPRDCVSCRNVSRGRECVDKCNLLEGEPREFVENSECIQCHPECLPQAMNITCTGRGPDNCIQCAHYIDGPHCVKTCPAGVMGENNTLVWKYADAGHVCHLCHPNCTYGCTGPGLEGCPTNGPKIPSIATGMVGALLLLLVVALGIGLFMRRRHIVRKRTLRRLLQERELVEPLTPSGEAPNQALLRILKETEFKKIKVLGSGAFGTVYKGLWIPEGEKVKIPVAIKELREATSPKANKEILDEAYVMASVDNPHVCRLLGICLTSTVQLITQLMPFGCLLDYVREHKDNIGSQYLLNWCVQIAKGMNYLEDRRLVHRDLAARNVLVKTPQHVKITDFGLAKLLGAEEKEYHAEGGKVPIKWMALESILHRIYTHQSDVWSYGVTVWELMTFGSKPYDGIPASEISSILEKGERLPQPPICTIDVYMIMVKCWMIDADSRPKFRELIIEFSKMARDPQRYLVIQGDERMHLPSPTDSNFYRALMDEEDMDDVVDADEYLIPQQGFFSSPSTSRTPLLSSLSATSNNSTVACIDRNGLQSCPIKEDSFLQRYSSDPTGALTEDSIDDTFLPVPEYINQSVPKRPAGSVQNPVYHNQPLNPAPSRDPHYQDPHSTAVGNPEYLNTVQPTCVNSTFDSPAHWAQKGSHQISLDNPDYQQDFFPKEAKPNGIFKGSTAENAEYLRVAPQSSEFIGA

PANC-1 [5] = experiment: Induction of apoptosis in human PANC1 cells assessed as increase in caspase 3 level measured after 24 to 48 hrs relative to control; format: functional
Procedure, shortened: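 Active caspase-3 protein in treated Panc-1 cells quantified as pg/mL. Reported as fold increase over untreated control cells, with doxorubicin as the reference drug.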

PANC-1 [6] = experiment: Induction of apoptosis in human PANC1 cells assessed as increase in caspase 8 level measured after 24 to 48 hrs relative to control; format: functional
Procedure, shortened: (§2)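 Caspase-8, caspase-9 and cytochrome c levels in treated Panc-1 cells expressed as fold change relative to untreated control cells.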

PANC-1 [7] = experiment: Induction of apoptosis in human PANC1 cells assessed as increase in cytochrome C level using TMB substrate measured after 24 hrs relative to control; format: functional; procedure, shortened: as §2
PANC-1 [8] = experiment: Induction of apoptosis in human PANC1 cells assessed as increase in caspase 9 level measured after 24 to 48 hrs relative to control; format: functional; procedure, shortened: as §2
PANC-1 [9] = experiment: Induction of apoptosis in human PANC1 cells assessed as increase in BAX level by Sybr-green dye based RT-PCR analysis relative to control; format: functional
PANC-1 [10] = experiment: Induction of apoptosis in human PANC1 cells assessed as downregulation of Bcl-2 expression level by Sybr-green dye based RT-PCR analysis relative to control; format: functional
PANC-1 [11] = experiment: Cell cycle arrest in human PANC1 cells assessed as accumulation at G0/G1 phase measured after 24 hrs by annexin v propidium iodide staining based flow cytometric analysis (reference value: 53.64%); format: functional
PANC-1 [12] = experiment: Cell cycle arrest in human PANC1 cells assessed as accumulation at G2/M phase measured after 24 hrs by annexin v propidium iodide staining based flow cytometric analysis (reference value: 9.95 %); format: functional
PANC-1 [13] = experiment: Induction of apoptosis in human PANC1 cells assessed as proportion of early apoptotic cells measured after 24 hrs by annexin v propidium iodide staining based flow cytometric analysis; format: functional
PANC-1 [14] = experiment: Induction of apoptosis in human PANC1 cells assessed as proportion of late apoptotic cells measured after 24 hrs by annexin v propidium iodide staining based flow cytometric analysis; format: functional
PANC-1 [15] = experiment: Induction of apoptosis in human PANC1 cells assessed as proportion of necrotic cells measured after 24 hrs by annexin v propidium iodide staining based flow cytometric analysis; format: functional

SMILES | pIC50 (PANC-1 [1]) | pIC50 (HT-29) | pIC50 (A549) | viability at 96 h, 50 µM [3] [%] | pIC50 (MCF7) | also measured
COc1cccc2c1C(=O)c1c(O)c3c(c(O)c1C2=O)C[C@@](O)(C(=O)CO)C[C@@H]3O[C@H]1C[C@H](N)[C@H](O)[C@H](C)O1 [DOXORUBICIN] | 5.85 | 6.00 | 5.92 |  |  | Activity (PANC-1 [2]): 22.17%
COc1ccc(C(=O)CSc2nc3c([nH]2)c(=O)n(C)c(=O)n3C)cc1 | 5.19 | 5.09 | 5.10 | > 90 | 5.12 | 
Cn1c(=O)c2[nH]c(SC/C(=N/O)c3ccc(Br)cc3)nc2n(C)c1=O | 5.77 | 5.77 | 5.74 | > 90 | 5.89 | pIC50 [4]: 6.35; fold change (FC) (PANC-1 [5]): 5.91
CC(=O)c1ccc(NC(=O)CSc2nc3c([nH]2)c(=O)n(C)c(=O)n3C)cc1 | 5.29 | 5.19 | 5.16 | > 90 | 5.21 | 
C/C(=N/O)c1ccc(NC(=O)CSc2nc3[nH]c(=O)n(C)c(=O)c3[nH]2)cc1 | 5.11 | 5.21 | 5.14 | > 90 | 5.04 | 
COc1ccc(/C(CSc2nc3[nH]c(=O)n(C)c(=O)c3[nH]2)=N\O)cc1 | 5.72 | 5.77 | 5.82 | > 90 | 5.74 | pIC50 [4]: 6.15; fold change (FC) (PANC-1 [5]): 7.65; fold change (FC) (PANC-1 [6]): 2.58; fold change (FC) (PANC-1 [7]): 11.43; fold change (FC) (PANC-1 [8]): 14.49; fold change (FC) (PANC-1 [9]): 8.9; fold change (FC) (PANC-1 [10]): 0.3378
Cn1c(=O)[nH]c2nc(SCC(=O)c3ccc(Br)cc3)[nH]c2c1=O | 5.01 | 4.94 | 4.92 | > 90 | 4.95 | 
Cn1c(=O)c2[nH]c(SC/C(=N/O)c3ccccc3)nc2n(C)c1=O | 5.26 | 5.17 | 5.21 | > 90 | 5.23 | 
Cn1c(=O)[nH]c2nc(SCC(=O)c3ccc(Cl)cc3)[nH]c2c1=O | 5.21 | 5.14 | 5.09 | > 90 | 5.20 | 
Cn1c(=O)[nH]c2nc(SC/C(=N/O)c3ccc(Cl)cc3)[nH]c2c1=O | 5.77 | 5.74 | 5.72 | > 90 | 5.85 | pIC50 [4]: 6.09; Activity (PANC-1 [11]): 35.08%; fold change (FC) (PANC-1 [5]): 8.06; fold change (FC) (PANC-1 [6]): 3.47; fold change (FC) (PANC-1 [7]): 10.2; fold change (FC) (PANC-1 [8]): 15.68; Activity (PANC-1 [12]): 34.36%; Activity (PANC-1 [2]): 17.34%; fold change (FC) (PANC-1 [9]): 12.7; fold change (FC) (PANC-1 [10]): 0.239; Activity (PANC-1 [13]): 6.11%; Activity (PANC-1 [14]): 8.86%; Activity (PANC-1 [15]): 2.37%
Cn1c(=O)c2[nH]c(SCC(=O)c3ccccc3)nc2n(C)c1=O | 5.31 | 5.23 | 5.17 | > 90 | 5.29 | 
C/C(=N/O)c1ccc(NC(=O)CSc2nc3c([nH]2)c(=O)n(C)c(=O)n3C)cc1 | 5.34 | 5.51 | 5.18 | > 90 | 5.28 | 
Cn1c(=O)c2[nH]c(SC/C(=N/O)c3ccc(Cl)cc3)nc2n(C)c1=O | 5.89 | 5.92 | 5.82 | > 90 | 6.00 | pIC50 [4]: 6.40; fold change (FC) (PANC-1 [5]): 4.11
Cn1c(=O)[nH]c2nc(SC/C(=N/O)c3ccccc3)[nH]c2c1=O | 5.44 | 5.68 | 5.25 | > 90 | 5.37 | 
Cn1c(=O)c2[nH]c(SCC(=O)c3ccc(Br)cc3)nc2n(C)c1=O | 5.13 | 5.19 | 5.10 | > 90 | 5.12 | 
COc1ccc(C(=O)CSc2nc3[nH]c(=O)n(C)c(=O)c3[nH]2)cc1 | 5.26 | 5.17 | 5.21 | > 90 | 5.23 | 
COc1ccc(/C(CSc2nc3c([nH]2)c(=O)n(C)c(=O)n3C)=N\O)cc1 | 6.04 | 5.77 | 5.82 | > 90 | 6.10 | 
CC(=O)c1ccc(NC(=O)CSc2nc3[nH]c(=O)n(C)c(=O)c3[nH]2)cc1 | 5.23 | 5.16 | 5.11 | > 90 | 5.21 | 
Cn1c(=O)[nH]c2nc(SCC(=O)c3ccccc3)[nH]c2c1=O | 5.03 | 4.95 | 4.92 | > 90 | 4.94 | 
Cn1c(=O)[nH]c2nc(SC/C(=N/O)c3ccc(Br)cc3)[nH]c2c1=O | 5.68 | 5.70 | 5.68 | > 90 | 5.77 | pIC50 [4]: 5.54; fold change (FC) (PANC-1 [5]): 4.99
Cn1c(=O)c2[nH]c(SCC(=O)c3ccc(Cl)cc3)nc2n(C)c1=O | 5.14 | 5.00 | 5.08 | > 90 | 5.08 | 
